# Measurements from different studies.
# pIC50: −log10 of the molar value.
# Target: Prostaglandin G/H synthase 2 (PTGS2, Homo sapiens, UniProt P35354)
# Effect on: enzyme activity
# Mode: inhibitor
# One construct used (P35354 18-604): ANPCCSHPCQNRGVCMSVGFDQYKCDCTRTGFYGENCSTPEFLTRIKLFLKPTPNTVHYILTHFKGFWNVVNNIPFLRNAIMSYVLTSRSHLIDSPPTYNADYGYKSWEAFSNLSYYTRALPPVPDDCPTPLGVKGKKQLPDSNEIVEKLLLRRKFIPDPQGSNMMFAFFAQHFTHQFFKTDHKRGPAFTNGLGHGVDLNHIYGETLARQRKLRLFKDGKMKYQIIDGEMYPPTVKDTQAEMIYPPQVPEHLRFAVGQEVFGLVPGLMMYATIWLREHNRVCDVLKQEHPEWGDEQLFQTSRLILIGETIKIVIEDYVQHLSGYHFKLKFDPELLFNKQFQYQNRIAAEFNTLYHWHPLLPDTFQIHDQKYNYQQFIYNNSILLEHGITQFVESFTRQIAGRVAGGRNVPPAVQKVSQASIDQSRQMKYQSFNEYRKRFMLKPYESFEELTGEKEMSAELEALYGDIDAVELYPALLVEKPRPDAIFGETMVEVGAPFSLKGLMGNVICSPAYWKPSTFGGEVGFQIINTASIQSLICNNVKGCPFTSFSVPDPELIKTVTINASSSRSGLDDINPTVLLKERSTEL
SMILES,technique,pIC50
CS(=O)(=O)c1ccc(-n2cc(/C=N/N=c3\[nH]c(-c4ccc([N+](=O)[O-])cc4)cs3)c(-c3ccc(Br)cc3)n2)cc1,,4.94
CC1=NN(c2cccc(Cl)c2)C(=O)/C1=C\c1cn(-c2nc(N3CCCCC3)nc(N3CCCCC3)n2)c2ccccc12,,7.00
Cc1cccn2c(Nc3ccccc3)c(-c3ccc(S(C)(=O)=O)cc3)nc12,,7.10
CC(=O)c1ccc(/N=N/c2cc(/C=C/C(=O)O)ccc2O)cc1,,< 4.00
Cc1cccn2c(Nc3ccc(F)cc3)c(-c3ccc(S(C)(=O)=O)cc3)nc12,,7.15
O=Cc1cn(-c2nc(Cl)nc(N3CCOCC3)n2)c2ccccc12,,5.00
CS(=O)(=O)c1ccc(-c2ncccc2-c2nc3ccccc3s2)cc1,absorbance,6.07
O=C1/C(=C\c2cn(-c3nc(N4CCCC4)nc(N4CCOCC4)n3)c3ccccc23)c2ccccc2N1c1c(Cl)cccc1Cl,,5.40
CS(=O)(=O)c1ccc(-n2cc(/C=N/N=c3\[nH]c(-c4ccc(Br)cc4)cs3)c(-c3ccc(Br)cc3)n2)cc1,,5.23
CS(=O)(=O)c1ccc(-c2nc3ccccn3c2Nc2ccc(Cl)cc2)cc1,,7.15
CC1=NN(c2cccc(Cl)c2)C(=O)/C1=C\c1cn(-c2nc(Cl)nc(N3CCOCC3)n2)c2ccccc12,,7.00
COc1ccc(Nc2c(-c3ccc(S(C)(=O)=O)cc3)nc3cccc(C)n23)cc1,,7.05
CCOC(=O)c1cc(O)c(O)c(O)c1,,4.87
CC1=NN(c2cccc(Cl)c2)C(=O)/C1=C\c1cn(-c2nc(N3CCCCC3)nc(N3CCOCC3)n2)c2ccccc12,,7.30
CCn1c(-c2nc3ccc(C(=O)N4CCCC(N)C4)cc3n2C)cc2ccccc21 (stereo not drawn),,< 4.00
O=C(O)c1cc(O)c(O)c(O)c1,,5.09
CS(=O)(=O)c1ccc(-c2nc3ccccn3c2Nc2ccc(F)cc2)cc1,,7.00
CS(=O)(=O)c1ccc(-c2ncc(Cl)cc2-c2nc3ccccc3s2)cc1,absorbance,6.64
O=C1Nc2ccccc2/C1=C/c1cn(-c2nc(N3CCOCC3)nc(N3CCOCC3)n2)c2ccccc12,,6.00
O=C(O)/C=C/c1ccc(O)cc1,,< 4.00
COc1cc([C@H]2OC[C@H]3[C@@H]2CO[C@@H]3c2cc(OC)c(O)c(OC)c2)cc(OC)c1O,absorbance,5.60
CS(=O)(=O)c1ccc(-n2cc(/C=N/N=c3\[nH]c(-c4ccc([N+](=O)[O-])cc4)cs3)c(-c3ccc([N+](=O)[O-])cc3)n2)cc1,,4.81
O=C1/C(=C\c2cn(-c3nc(N4CCOCC4)nc(N4CCOCC4)n3)c3ccccc23)c2ccccc2N1c1c(Cl)cccc1Cl,,6.40
Cc1cccc2nc(-c3ccc(S(C)(=O)=O)cc3)c(Nc3ccc(F)cc3)n12,,7.10
O=c1oc2c(O)c(O)cc3c(=O)oc4c(O)c(O)cc1c4c23,,5.34
O=c1cc(-c2ccc(O)c(O)c2)oc2cc(O)cc(O)c12,,5.64
Cc1cccc2nc(-c3ccc(S(C)(=O)=O)cc3)c(Nc3ccc(Cl)cc3)n12,,7.10
NS(=O)(=O)c1ccc(-c2ncccc2-c2nc3ccccc3s2)cc1,absorbance,6.16
COc1ccc(Nc2c(-c3ccc(S(C)(=O)=O)cc3)nc3ccccn23)cc1,,6.41
COc1ccc(-c2nn(-c3ccc(S(C)(=O)=O)cc3)cc2/C=N/N=c2\[nH]c(-c3ccc(Br)cc3)cs2)cc1,,4.73
C=C[C@@]1(C)C=C2CC[C@@H]3[C@](C)(CCC[C@@]3(C)C(=O)O)[C@H]2CC1,absorbance,4.73
CC(C)Cc1ccc(-c2nn(-c3ccc(S(C)(=O)=O)cc3)cc2/C=N/N=c2\[nH]c(-c3ccc([N+](=O)[O-])cc3)cs2)cc1,,6.09
O=C1/C(=C\c2cn(-c3nc(N4CCCCC4)nc(N4CCOCC4)n3)c3ccccc23)c2ccccc2N1c1c(Cl)cccc1Cl,,6.00
